Drawing on ChEMBL document CHEMBL2073766, “Effects of grapefruit juice and orange juice components on P-glycoprotein- and MRP2-mediated drug efflux” (Br J Pharmacol, 2004), this text covers Activity for seven molecules.

Holding throughout (assay type): functional, cell-based
Data set [1] concerns the target T1, ATP-dependent translocase ABCB1 (Homo sapiens, UniProt P08183). The data set is described as follows: TP_TRANSPORTER: increase in saquinavir intracellular accumulation in the presence of Sulfinpyrazone at 5mM in LLC-GA5-COL150 cells. To be noted: pig, llc-ga5-col150, 5000 µM. The method in brief:
(§1)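 LLC-GA5-COL150 (human MDR1-transfected LLC-PK1; colchicine withdrawn 6 h before assay) and LLC-PK1 control cells were grown 3 days in four-well dishes. Uptake of 5 µM [¹⁴C]saquinavir ± inhibitor ran 90 min in pH 7.4 HEPES buffer at 37°C and was stopped with ice-cold washes. Cell/medium ratio was normalised to Lowry protein. Potentiation ratio = % of control (MDR1 cells) / % of control (LLC-PK1) × 100; mean ± s.e.m. of three experiments.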

In data set [2] the target is T1, ATP-dependent translocase ABCB1. The data set is described as follows: TP_TRANSPORTER: increase in Vinblastine intracellular accumulation in the presence of Sulfinpyrazone at 5mM in LLC-GA5-COL150 cells. To be noted: pig, llc-ga5-col150, 5000 µM. The method, boiled down:
(§2)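 LLC-GA5-COL150 (LLC-PK1 transfected with human MDR1; grown with 150 ng ml⁻¹ colchicine, withdrawn 6 h before assay) and parental LLC-PK1 seeded in four-well dishes and grown 3 days. Cells were incubated 90 min with 20 nM [³H]vinblastine ± inhibitor in HEPES buffer, pH 7.4, 37°C, then washed in ice-cold buffer. Read-out was cell/medium ratio per mg protein (Lowry) by scintillation. Uptake potentiation ratio = % of control in transfectant / % of control in LLC-PK1 × 100; mean ± s.e.m., n=3.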

Data set [3] has the same target. The experiment in a line: TP_TRANSPORTER: increase in saquinavir intracellular accumulation in the presence of Nobiletin at 20uM in LLC-GA5-COL150 cells. Particulars: pig, llc-ga5-col150, 20 µM. The method in brief:
as §1

Data set [4] shares this target. The data set is described as follows: TP_TRANSPORTER: increase in Vinblastine intracellular accumulation of Nobiletin at a concentration of 20uM in LLC-GA5-COL150 cells. Particulars: pig, llc-ga5-col150, 20 µM. The method in brief: as §2
Data set [5] has the same target. The experiment in a line: TP_TRANSPORTER: increase in saquinavir intracellular accumulation in the presence of Probenecid at 5mM in LLC-GA5-COL150 cells. Particulars: pig, llc-ga5-col150, 5000 µM. The method in brief: as §1
Data set [6] shares this target. The experiment in a line: TP_TRANSPORTER: increase in Vinblastine intracellular accumulation in the presence of Probenecid at 5mM in LLC-GA5-COL150 cells. To be noted: pig, llc-ga5-col150, 5000 µM. The method in brief:
as §2

For data set [7] the target is unchanged. The experiment in a line: TP_TRANSPORTER: increase in saquinavir intracellular accumulation of 6',7'-Dihydroxybergamottin at a concentration of 20uM in LLC-GA5-COL150 cells. To be noted: pig, llc-ga5-col150, 20 µM. The method, boiled down: as §1
Data set [8] shares this target. The data set is described as follows: TP_TRANSPORTER: increase in Vinblastine intracellular accumulation of 6',7'-Dihydroxybergamottin at a concentration of 20uM in LLC-GA5-COL150 cells. Particulars: pig, llc-ga5-col150, 20 µM. The method in brief:
as §2

Data set [9] has the same target. The experiment in a line: TP_TRANSPORTER: increase in saquinavir intracellular accumulation of Tangeretin at a concentration of 20uM in LLC-GA5-COL150 cells. To be noted: pig, llc-ga5-col150, 20 µM. The method, boiled down: as §1
Data set [10] shares this target. The data set is described as follows: TP_TRANSPORTER: increase in Vinblastine intracellular accumulation of Tangeretin at a concentration of 20uM in LLC-GA5-COL150 cells. To be noted: pig, llc-ga5-col150, 20 µM. The method in brief:
as §2

Data set [11] shares this target. The data set is described as follows: TP_TRANSPORTER: increase in Vinblastine intracellular accumulation in the presence of Bergamottin at 20uM in LLC-GA5-COL150 cells. Particulars: pig, llc-ga5-col150, 20 µM. The method in brief:
as §2

The target is the same in data set [12]. The experiment in a line: TP_TRANSPORTER: increase in Vinblastine intracellular accumulation in the presence of MK-571 at 50uM in LLC-GA5-COL150 cells. Particulars: pig, llc-ga5-col150, 50 µM. The method, boiled down: as §2

T1 sequence (P08183 whole entry): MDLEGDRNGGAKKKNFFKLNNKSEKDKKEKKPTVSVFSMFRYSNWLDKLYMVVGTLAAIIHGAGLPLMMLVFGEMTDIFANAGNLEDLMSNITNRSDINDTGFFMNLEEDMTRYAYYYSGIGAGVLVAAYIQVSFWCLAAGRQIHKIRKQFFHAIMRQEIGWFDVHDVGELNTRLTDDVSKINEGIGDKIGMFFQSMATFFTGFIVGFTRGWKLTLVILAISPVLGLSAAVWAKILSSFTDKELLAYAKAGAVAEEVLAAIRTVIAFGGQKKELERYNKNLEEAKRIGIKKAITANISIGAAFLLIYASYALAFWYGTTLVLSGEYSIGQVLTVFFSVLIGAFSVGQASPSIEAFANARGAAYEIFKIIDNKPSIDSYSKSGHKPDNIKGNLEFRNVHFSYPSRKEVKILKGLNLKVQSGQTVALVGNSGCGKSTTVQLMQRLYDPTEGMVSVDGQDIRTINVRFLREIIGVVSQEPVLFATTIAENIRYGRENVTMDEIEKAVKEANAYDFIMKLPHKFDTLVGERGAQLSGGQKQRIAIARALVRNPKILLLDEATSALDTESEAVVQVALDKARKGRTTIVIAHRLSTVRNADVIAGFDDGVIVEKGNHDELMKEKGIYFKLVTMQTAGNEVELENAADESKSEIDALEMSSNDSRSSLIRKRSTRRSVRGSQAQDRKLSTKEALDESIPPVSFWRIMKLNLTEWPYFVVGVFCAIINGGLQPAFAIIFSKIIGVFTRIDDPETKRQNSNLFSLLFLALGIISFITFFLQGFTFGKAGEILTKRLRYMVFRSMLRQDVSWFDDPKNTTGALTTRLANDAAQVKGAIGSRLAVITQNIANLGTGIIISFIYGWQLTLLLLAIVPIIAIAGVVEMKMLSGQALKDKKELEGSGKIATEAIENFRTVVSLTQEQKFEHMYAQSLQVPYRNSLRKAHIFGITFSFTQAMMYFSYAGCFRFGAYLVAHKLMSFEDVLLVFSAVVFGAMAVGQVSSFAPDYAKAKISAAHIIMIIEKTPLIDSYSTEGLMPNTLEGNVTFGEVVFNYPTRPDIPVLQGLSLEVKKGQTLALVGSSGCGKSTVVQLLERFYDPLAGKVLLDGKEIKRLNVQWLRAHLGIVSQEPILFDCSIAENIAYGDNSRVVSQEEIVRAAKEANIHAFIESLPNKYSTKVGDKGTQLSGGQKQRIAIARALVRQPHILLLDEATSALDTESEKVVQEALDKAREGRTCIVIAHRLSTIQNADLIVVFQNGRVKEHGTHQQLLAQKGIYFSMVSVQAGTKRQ

For `O=C1C(CC[S+]([O-])c2ccccc2)C(=O)N(c2ccccc2)N1c1ccccc1` (configuration not stated) [SULFINPYRAZONE], the Activity result in data set [1] and in [2] was “is not an inhibitor [-]” in each case.

As to `COc1ccc(-c2cc(=O)c3c(OC)c(OC)c(OC)c(OC)c3o2)cc1OC` [NOBILETIN], the Activity result in [3] is “is not an inhibitor [-]”; in data set [4], “inhibitor [+]”.

Take `CCCN(CCC)S(=O)(=O)c1ccc(C(=O)O)cc1` [PROBENECID]: the Activity entry in data set [5] and in [6] was “is not an inhibitor [-]” throughout.

As for `C/C(=C\COc1c2ccoc2cc2oc(=O)ccc12)CC[C@@H](O)C(C)(C)O`, the Activity result in data set [7] and in data set [8] was “inhibitor [+]” in each case.

`COc1ccc(-c2cc(=O)c3c(OC)c(OC)c(OC)c(OC)c3o2)cc1` [TANGERETIN]: the Activity entry in data set [9] and in data set [10] was “inhibitor [+]” throughout.

Regarding `CC(C)=CCC/C(C)=C/COc1c2ccoc2cc2oc(=O)ccc12` [BERGAMOTTIN], the Activity result in data set [11] was “is not an inhibitor [-]”.

Regarding `CN(C)C(=O)CCSC(SCCC(=O)O)c1cccc(/C=C/c2ccc3ccc(Cl)cc3n2)c1` (configuration not stated) [MK-571], the Activity entry in data set [12] is “is not an inhibitor [-]”.
